In article PMC4253050 (Cellular signalling, 2014):
One block for each substance: values may come before it.

What was measured:
[1] = target: T1, kB1R (Homo sapiens, UniProt P46663); assay: [3H]DAKD binding and endocytosis assay, cell surface kB1R, HEK293 cells; details: HEK cells stably expressing kB1R and kB2R; 10 min, 37 °C (DAKD 1 μM), no acid wash; 4 nM [3H]DAKD 90 min on ice; n=3
T1 sequence (P46663 1-353): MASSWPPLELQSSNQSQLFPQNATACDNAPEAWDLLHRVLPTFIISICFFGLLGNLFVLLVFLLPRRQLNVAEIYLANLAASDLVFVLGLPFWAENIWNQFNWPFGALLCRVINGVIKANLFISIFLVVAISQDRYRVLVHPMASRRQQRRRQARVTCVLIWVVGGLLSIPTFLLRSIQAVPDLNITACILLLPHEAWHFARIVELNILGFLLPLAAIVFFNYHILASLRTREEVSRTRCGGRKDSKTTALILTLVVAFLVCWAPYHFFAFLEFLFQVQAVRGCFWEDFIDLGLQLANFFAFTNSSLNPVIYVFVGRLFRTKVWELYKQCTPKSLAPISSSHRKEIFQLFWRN
How it was run: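 Confluent monolayers were rinsed three times in warm PBS and exposed to unlabelled agonist or vehicle (PBS). They were washed with ice-cold PBS, and binding was then done on ice. Cells were washed three times in cold PBS, lysed in 0.2 M NaOH and counted by scintillation. Total binding was taken as label bound in cells given PBS alone.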

[2] = target: T2, kB2R (Homo sapiens, UniProt P30411); assay: Intracellular Ca2+ response; type: cell-based; details: HEK cells stably expressing kB1R and kB2R; first 1 μM DAKD, then 1 μM KD
T2 sequence (P30411 1-391): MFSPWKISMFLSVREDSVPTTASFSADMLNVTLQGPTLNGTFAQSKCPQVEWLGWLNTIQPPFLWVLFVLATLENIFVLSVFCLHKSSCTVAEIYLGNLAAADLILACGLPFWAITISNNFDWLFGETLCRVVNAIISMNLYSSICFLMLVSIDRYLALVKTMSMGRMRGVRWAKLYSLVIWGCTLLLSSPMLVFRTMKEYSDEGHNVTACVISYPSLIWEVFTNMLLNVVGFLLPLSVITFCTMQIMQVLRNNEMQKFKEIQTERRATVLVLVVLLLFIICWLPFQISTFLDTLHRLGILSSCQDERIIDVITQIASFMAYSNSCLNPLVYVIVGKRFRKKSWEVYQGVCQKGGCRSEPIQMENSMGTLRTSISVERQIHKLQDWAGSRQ

[3] = target: T1, kB1R; assay: [3H]Arachidonic acid release, kB1R-mediated, cells co-expressing kB1R and kB2R; type: cell-based; details: stably co-expressing HEK cells (so in the source); 1 μM
How it was run: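 Cells at ~80% confluence were labelled for 18–24 h in growth medium with 0.1% FBS and 1 μCi/ml [³H]arachidonic acid. They were washed three times in HAM's/F12 buffer (HEPES, NaHCO₃, 0.1% fat-free BSA), then incubated with agonist in that buffer at 37 °C. Released label in the collected medium was counted by liquid scintillation.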

[4] = target: T1, kB1R; assay: Phosphoinositide turnover; type: cell-based; details: stably co-expressing HEK cells; 1 μM
[5] = tested on: human lung microvascular endothelial cells (HLMVEC); assay: Transendothelial electrical resistance; type: cell-based; details: cytokine-treated HLMVEC; 100 nM; BK in the presence of MGTA; n = 4
How it was run: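 Primary HLMVEC (passage 3–6) were grown to confluence on gold electrodes coated with 10 μg/ml fibronectin. Cells were cytokine-primed for 16 h with IL-1β plus 100 U/ml IFN-γ, then moved to EBM-2 with 1% FBS for 1 h and impedance-monitored (ECIS) until baseline was stable. BK samples were pretreated with 40 μM MGTA. Cells received ±100 nM BK for 10 min, then 100 nM DAKD or vehicle, with or without 200 μM pyrogallol; TER recorded.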

[6] = tested on: GPCRs coupled with Gαq (LPA); assay: Intracellular Ca2+ response to LPA, HEK cells; type: cell-based, human
How it was run: (§1)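 Cross-desensitization in HEK293 cells stably expressing kB1R, loaded with fura-2 (2 μM, 60 min, 37 °C) on polylysine coverslips. Cells were given thrombin or LPA followed by kB1R agonist, or kB1R agonist first and then thrombin or LPA. [Ca²⁺]i was read as 510 nm emission at 340/380 nm excitation.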

[7] = target: T1, kB1R; assay: Intracellular Ca2+ response; type: cell-based; details: for effect of pre-stimulation on kB1R response: kB1R expressing cells, discussion summary
How it was run: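 Receptor-expressing HEK cells were grown to 80% confluence on polylysine-coated glass coverslips. They were loaded with 2 μM fura-2/AM for 60 min at 37 °C. For pre-stimulation, cells received vehicle or a kinin agonist (e.g. 1 μM BK) for 10 min, then a kB1R agonist. The [Ca²⁺]i rise was quantified as area under the curve and plotted against log dose; n=3, mean ± SE.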

[8] = tested on: protease activated receptor; assay: Intracellular Ca2+ response to thrombin, HEK cells; type: cell-based, human
How it was run: as §1

[9] = HEK cells stably expressing kB1R
[10] = HEK cells stably expressing kB1R or kB2R

inhibition of [3H]-DAKD binding, without acid washing [1]: ~ 80%
Substance: des-Arg^9 -HOE-140 [des-Arg-HOE140]

calcium response to 1 μM KD added after pre-stimulation with kB1R agonist [2]: second robust increase
arachidonic acid release response [3]: responded robustly
inhibition of [3H]-DAKD binding, without acid washing [1]: ~ 80%
IP3 turnover response [4]: responded robustly
Substance: des-Arg^10-kallidin [DAKD]
increase in TER [5]: substantial and prolonged
effect of kB1R agonist on calcium response to subsequent LPA [6, 9]: did not reduce the calcium response

effect of LPA on kB1R response to subsequent DAKD [7, 9]: did not decrease the kB1R response
effect of pre-stimulation on kB1R response [7]: did not reduce the kB1R response
Substance: lysophosphatidic acid [LPA]
increase in [Ca2+]i by LPA ([6]; HEK cells expressing kB1R): relatively lower calcium response than thrombin
cross-desensitization between kB1R, kB2R and LPA [6, 10]: Lack of cross-desensitization

effect of thrombin on increase in [Ca2+]i induced by subsequent DABK (1 μM) [7, 9]: did not inhibit the increase in [Ca^2+]i
effect of pre-stimulation on kB1R response [7]: did not reduce the kB1R response
Substance: thrombin
increase in [Ca2+]i by thrombin [8, 9]: large increase in [Ca^2+]i
cross-desensitization between kB1R, kB2R and thrombin [8, 10]: Lack of cross-desensitization
